Key:
Format in all cases: functional
MDA-MB-435 = test: Growth inhibition of human MDA-MB-435 cells at 10 uM after 48 hrs; details: MDA-MB-435, 48 h, read-out: GI
Summary of the method: (§1)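 Single-dose primary screen in the NCI 60 human tumour cell line panel, run at the NCI facility. The panel covers nine subpanels: leukaemia, non-small cell lung, colon, CNS, melanoma, ovarian, renal, prostate and breast. Read-out was percent growth of treated cells, shown as a mean graph and reported as percent growth inhibition.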

M14 = test: Growth inhibition of human M14 cells at 10 uM after 48 hrs; details: M14, 48 h, read-out: GI; summary of the method: as §1
Malme-3M = test: Growth inhibition of human MALME-3M cells at 10 uM after 48 hrs; details: read-out: GI; summary of the method: as §1
KM12 = test: Growth inhibition of human KM12 cells at 10 uM after 48 hrs; details: KM12, 48 h, read-out: GI; summary of the method: as §1
HCT-15 = test: Growth inhibition of human HCT15 cells at 10 uM after 48 hrs; details: HCT-15, 48 h, read-out: GI; summary of the method: as §1
HT-29 = test: Growth inhibition of human HT-29 cells at 10 uM after 48 hrs; details: HT-29, 48 h, read-out: GI; summary of the method: as §1
HCT-116 = test: Growth inhibition of human HCT116 cells at 10 uM after 48 hrs; details: HCT-116, 48 h, read-out: GI; summary of the method: as §1
[1] = Growth inhibition of human HCC2998 cells at 10 uM after 48 hrs; details: HCC 2998, 48 h, read-out: GI; summary of the method: as §1
NCI-H460 = test: Growth inhibition of human NCI-H460 cells at 10 uM after 48 hrs; details: NCI-H460, 48 h, read-out: GI; summary of the method: as §1
[2] = Growth inhibition of human HOP92 cells at 10 uM after 48 hrs; details: HOP-92, 48 h, read-out: GI; summary of the method: as §1
RPMI-8226 = test: Growth inhibition of human RPMI8226 cells at 10 uM after 48 hrs; details: RPMI-8226, 48 h, read-out: GI; summary of the method: as §1
HL-60(TB) = test: Growth inhibition of human HL-60(TB) cells at 10 uM after 48 hrs; details: HL-60, 48 h, read-out: GI
Summary of the method: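 NCI 60-cell-line human tumour panel covering nine subpanels (leukaemia, non-small cell lung, colon, CNS, melanoma, ovarian, renal, prostate, breast), run at the NCI facility. Primary screen tested a single dose of each compound. Read-out was percent growth of treated cells versus untreated cells, reported from the mean graph as percentage growth inhibition.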

MDA-MB-468 = test: Growth inhibition of human MDA-MB-468 cells at 10 uM after 48 hrs; details: MDA-MB-468, 48 h, read-out: GI; summary of the method: as §1
BT-549 = test: Growth inhibition of human BT549 cells at 10 uM after 48 hrs; details: BT-549, 48 h, read-out: GI; summary of the method: as §1
DU-145 = test: Growth inhibition of human DU145 cells at 10 uM after 48 hrs; details: DU-145, 48 h, read-out: GI; summary of the method: as §1
SN12C = test: Growth inhibition of human SN12C cells at 10 uM after 48 hrs; details: read-out: GI
Summary of the method: (§2)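 NCI 60-cell-line disease-oriented human tumor panel, single-dose primary screen at 10 µM. Data given as mean-graph percent growth of treated cells, reported as percent growth inhibition (GI %).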

ACHN = test: Growth inhibition of human ACHN cells at 10 uM after 48 hrs; details: read-out: GI; summary of the method: as §1
786-0 = test: Growth inhibition of human 786-0 cells at 10 uM after 48 hrs; details: 786-0, 48 h, read-out: GI; summary of the method: as §1
A498 = test: Growth inhibition of human A498 cells at 10 uM after 48 hrs; details: A498, 48 h, read-out: GI; summary of the method: as §1
OVCAR-8 = test: Growth inhibition of human OVCAR8 cells at 10 uM after 48 hrs; details: OVCAR-8, 48 h, read-out: GI; summary of the method: as §1
OVCAR-3 = test: Growth inhibition of human OVCAR3 cells at 10 uM after 48 hrs; details: OVCAR-3, 48 h, read-out: GI; summary of the method: as §1
[3] = Growth inhibition of human UACC257 cells at 10 uM after 48 hrs; details: UACC-257, 48 h, read-out: GI; summary of the method: as §2
SK-MEL-5 = test: Growth inhibition of human SK-MEL-5 cells at 10 uM after 48 hrs; details: SK-MEL-5, 48 h, read-out: GI; summary of the method: as §2
[4] = Cytotoxicity against human breast cancer cells at 10 uM after 48 hrs; details: Cancer cell lines; summary of the method: as §1
[5] = Cytotoxicity against human renal cancer cells at 10 uM after 48 hrs; details: Cancer cell lines
[6] = Cytotoxicity against human melanoma cells at 10 uM after 48 hrs; details: Melanoma cell; for CC50: read-out: LC50 (the source's name); summary of the method: as §1
[7] = Cytotoxicity against human CNS cancer cells at 10 uM after 48 hrs; details: Cancer cell lines; for CC50: read-out: LC50 (the source's name)
[8] = Cytotoxicity against human non-small cell lung cancer cells at 10 uM after 48 hrs; details: Cancer cell lines; for CC50: read-out: LC50 (the source's name); summary of the method: as §1

SMILES	inhibition of growth at 10 µM (MDA-MB-435) [%]	inhibition of growth at 10 µM (M14) [%]	inhibition of growth at 10 µM (Malme-3M) [%]	inhibition of growth at 10 µM (KM12) [%]	inhibition of growth at 10 µM (HCT-15) [%]	inhibition of growth at 10 µM (HT-29) [%]	inhibition of growth at 10 µM [1] [%]	inhibition of growth at 10 µM (NCI-H460) [%]	inhibition of growth at 10 µM [2] [%]	inhibition of growth at 10 µM (HL-60(TB)) [%]	inhibition of growth at 10 µM (BT-549) [%]	inhibition of growth at 10 µM (DU-145) [%]	inhibition of growth at 10 µM (SN12C) [%]	inhibition of growth at 10 µM (ACHN) [%]	inhibition of growth at 10 µM (786-0) [%]	inhibition of growth at 10 µM (A498) [%]	inhibition of growth at 10 µM (OVCAR-8) [%]	inhibition of growth at 10 µM (OVCAR-3) [%]	inhibition of growth at 10 µM [3] [%]	inhibition of growth at 10 µM (SK-MEL-5) [%]	also measured
Cc1nc2c(c(-c3ccc(Br)cc3)n1)CCC/C2=C\c1ccc(Br)cc1	< 30	< 30	< 30	< 30	< 30	< 30	< 30	< 30	< 30	< 30	< 30	< 30	< 30	< 30	< 30	< 30	< 30	< 30	< 30	< 30	inhibition of growth at 10 µM (HCT-116): 55.8%; inhibition of growth at 10 µM (RPMI-8226): 73.7%; inhibition of growth at 10 µM (MDA-MB-468): < 30%
Nc1nc2c(c(-c3ccc(Cl)cc3)n1)CCC/C2=C\c1ccc(Cl)cc1		89	< 30	97.7	41.7	92.3		< 30	< 30	35.2	< 30	< 30	< 30	< 30	< 30	45.3	58.8	60.9	< 30	< 30	GI50 [4]: 23.6 µM; LC50 (concentration killing 50% of cells) [4]: 92.2 µM; TGI [4]: 70.9 µM; CC50 [5]: 78.4 µM; GI50 [5]: 14.7 µM; TGI [5]: 40.6 µM; GI50 [6]: 15.4 µM; TGI [6]: 36.5 µM; CC50 [6]: 80 µM; GI50 [7]: 13.7 µM; TGI [7]: 53.1 µM; CC50 [7]: 91.9 µM; GI50 [8]: 15.2 µM; TGI [8]: 55.7 µM; CC50 [8]: 88.6 µM; inhibition of growth at 10 µM (MDA-MB-468): 37.8%
Nc1nc2c(c(-c3ccc(Br)cc3)n1)CCC/C2=C\c1ccc(Br)cc1	63.2	38.1	< 30	53	< 30	67.8	51.5	< 30	< 30	< 30	< 30	< 30	< 30	< 30	< 30	< 30	< 30	< 30	< 30	< 30	inhibition of growth at 10 µM (MDA-MB-468): < 30%
Clc1ccc(/C=C2\CCCC3=C(c4ccc(Cl)cc4)Nc4ccccc4N=C32)cc1	88.2	70.9	< 30	82.7	36.4	84.1	< 30	< 30	39.4	< 30	< 30	< 30	< 30	< 30	< 30	32.8	34.3	33	< 30	< 30	GI50 [4]: 4.6 µM; LC50 (concentration killing 50% of cells) [4]: 88.1 µM; TGI [4]: 58.2 µM; CC50 [5]: 64 µM; GI50 [5]: 3.3 µM; TGI [5]: 29.1 µM; GI50 [6]: 9.5 µM; TGI [6]: 24.3 µM; CC50 [6]: 64.2 µM; GI50 [7]: 4.9 µM; TGI [7]: 52.4 µM; CC50 [7]: 84.3 µM; GI50 [8]: 9 µM; TGI [8]: 35.2 µM; CC50 [8]: 81.3 µM; inhibition of growth at 10 µM (MDA-MB-468): 40%
COc1ccc(/C=C2\CCCc3c2nc(N)nc3-c2ccc(OC)c(OC)c2)cc1OC	69.2	42.7	47.5	67.9	64.1	75.8	< 30	35.4	< 30	57.7	63.9	< 30	42.6	72.7	< 30	< 30	89.4	89.2	53.8	60.3	inhibition of growth at 10 µM (HCT-116): 92.1%; inhibition of growth at 10 µM (RPMI-8226): 84.8%; GI50 [4]: 3.9 µM; LC50 (concentration killing 50% of cells) [4]: > 100 µM; TGI [4]: 87.3 µM; CC50 [5]: 93.6 µM; GI50 [5]: 7.8 µM; TGI [5]: 66.7 µM; GI50 [6]: 5.5 µM; TGI [6]: 73.4 µM; CC50 [6]: 95.6 µM; GI50 [7]: 26.7 µM; TGI [7]: 85.7 µM; CC50 [7]: > 100 µM; GI50 [8]: 22.1 µM; TGI [8]: 71.1 µM; CC50 [8]: 94.3 µM
COc1ccc(/C=C2\CCCc3c2nc(N)nc3-c2ccc(OC)cc2)cc1	< 30	< 30	< 30	< 30	< 30	< 30	< 30	< 30	31.4	32.2	< 30	< 30	< 30	< 30	< 30	< 30	< 30	< 30	< 30	43.8	inhibition of growth at 10 µM (HCT-116): < 30%; inhibition of growth at 10 µM (RPMI-8226): 42.3%
Cc1nc2c(c(-c3ccc(Cl)cc3)n1)CCC/C2=C\c1ccc(Cl)cc1	77.7	34.7	< 30	62	< 30	45.6	58.5	< 30	< 30	< 30	34	< 30	< 30	< 30	< 30	< 30	< 30	< 30	< 30	< 30	inhibition of growth at 10 µM (MDA-MB-468): < 30%

Source: ChEMBL document CHEMBL3112482, “Nonclassical antifolates, part 5. Benzodiazepine analogs as a new class of DHFR inhibitors: synthesis, antitumor testing and molecular modeling study” (Eur J Med Chem, 2014)
